# Measurements from different studies.
# Each line is one published result; the experiments were not run side by side.
# Observed: cell growth or viability
SMILES,cell line,test,conditions,endpoint,result
CC(=O)O[C@H]1C(=O)[C@@]2(C)[C@H]([C@H](OC(=O)c3ccccc3)[C@]3(O)C[C@H](OC(=O)[C@H](O)[C@@H](NC(=O)c4ccccc4)c4ccccc4)C(C)=C1C3(C)C)[C@]1(OC(C)=O)CO[C@@H]1C[C@@H]2O,GISTT1,resazurin,72 h,IC50,0.21 µM
CN1C(=O)c2ccccc2CCC(=O)c2ccccc21,L6,,,IC50,> 380 µM
CCc1cc(CN2CCc3cc(OS(N)(=O)=O)c(OC)cc3C2)cc(CC)c1CC,CNSSF-539,SRB,,GI50,916 nM
CC(C)C[C@H](NC(=O)[C@H](Cc1ccccc1)NC(=O)c1cnccn1)B(O)O,GISTT1,,72 h,IC50,0.006 µM
O=C1Nc2ccc(C(=O)N3CCOCC3)cc2C(=O)CCc2ccccc21,L6,,,IC50,> 270 µM
O=c1ncccn1[C@@H]1O[C@H](CO)[C@@H](O)[C@H]1O,MEC1,,48 h,IC20,75 µM
COc1cc2c(cc1O)CCN(Cc1cc(Cl)c(OC)c(OC)c1)C2,CNSSF-539,SRB,,GI50,365 nM
CC(=O)Nc1cccc(-n2c(=O)n(C3CC3)c(=O)c3c(Nc4ccc(I)cc4F)n(C)c(=O)c(C)c32)c1,SW1417,resazurin,"780 pM, 72 h",viability,99.6%
O=C1Nc2ccccc2CCCc2ccccc21,L6,,,IC50,190 µM
CN(C)c1ccc(C(=C2C=CC(=[N+](C)C)C=C2)c2ccc(N(C)C)cc2)cc1,GISTT1,resazurin,72 h,IC50,0.52 µM
COc1cc2c(cc1OS(N)(=O)=O)CCN(Cc1cc(Cl)c(OC)c(OC)c1)C2,CNSSF-539,SRB,,GI50,19 nM
N#Cc1ccc2c(c1)C(=O)CCc1ccccc1C(=O)N2,L6,,,IC50,160 µM
